Source: ChEMBL document CHEMBL1122388, “beta 1-selective adrenoceptor antagonists. 2. 4-ether-linked phenoxypropanolamines” (J Med Chem, 1983)

How the values were obtained:
[1] = biological target: Beta-1 adrenergic receptor (Rattus norvegicus) (UniProt P18090); assay: Compound was tested for beta-1 adrenergic receptor blocking activity as the dose required to inhibit 50% of tachycardia in anesthetized rats; type: functional
Method in brief: (§1)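 Isoprenaline (0.1 µg/kg) and test compound in saline given into right femoral vein; blood pressure from left carotid artery, heart rate by tachograph triggered from arterial pulse. Test compound injected 5 min after isoprenaline, cumulative doses up to, in most cases, 2 mg/kg. Six rats per compound; ED50 with 95% confidence limits from log dose-response linear regression.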

[2] = biological target: Adrenergic receptor beta (Rattus norvegicus) (UniProt P18090+P10608+P26255); assay: Beta agonistic activity as the dose required to increase heart rate by 30 beats/min in anesthetized rats upon intravenous administration; type: functional, organism-based
Method in brief: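 Rats anesthetized with pentobarbitone sodium (75 mg/kg ip), reserpine-pretreated (5 mg/kg ip) 20-24 h earlier. Single doses of test compound given into tail vein, up to 20 animals depending on activity; blood pressure and heart rate recorded. ED30 (dose raising heart rate 30 beats/min) with 95% confidence limits from log dose-response linear regression.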

[3] = biological target: Beta-2 adrenergic receptor (Rattus norvegicus) (UniProt P10608); assay: Beta-2 adrenergic receptor antagonist activity as the dose required to inhibit 50% of vasodepressor response in anesthetized rats
Chain of Beta-2 adrenergic receptor (Rattus norvegicus) (P10608 whole entry, looked up): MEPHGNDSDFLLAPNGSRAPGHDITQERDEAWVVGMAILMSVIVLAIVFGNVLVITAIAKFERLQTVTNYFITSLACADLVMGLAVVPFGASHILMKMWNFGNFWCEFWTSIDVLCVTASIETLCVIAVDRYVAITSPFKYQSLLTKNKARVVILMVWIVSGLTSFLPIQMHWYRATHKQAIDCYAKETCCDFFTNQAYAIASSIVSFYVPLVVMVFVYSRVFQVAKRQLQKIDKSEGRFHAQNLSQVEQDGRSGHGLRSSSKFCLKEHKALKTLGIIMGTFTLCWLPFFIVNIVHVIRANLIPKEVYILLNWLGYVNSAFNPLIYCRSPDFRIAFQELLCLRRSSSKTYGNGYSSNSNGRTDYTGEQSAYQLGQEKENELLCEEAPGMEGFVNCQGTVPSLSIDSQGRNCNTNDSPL

[4] = biological target: Beta-1 adrenergic receptor (Rattus norvegicus) (UniProt P18090); assay: Beta-1 adrenoceptor blocking activity as the dose required to inhibit 50% of tachycardia in anesthetized rats; type: functional; method in brief: as §1

Chain of Beta-1 adrenergic receptor (Rattus norvegicus) (P18090 whole entry, looked up): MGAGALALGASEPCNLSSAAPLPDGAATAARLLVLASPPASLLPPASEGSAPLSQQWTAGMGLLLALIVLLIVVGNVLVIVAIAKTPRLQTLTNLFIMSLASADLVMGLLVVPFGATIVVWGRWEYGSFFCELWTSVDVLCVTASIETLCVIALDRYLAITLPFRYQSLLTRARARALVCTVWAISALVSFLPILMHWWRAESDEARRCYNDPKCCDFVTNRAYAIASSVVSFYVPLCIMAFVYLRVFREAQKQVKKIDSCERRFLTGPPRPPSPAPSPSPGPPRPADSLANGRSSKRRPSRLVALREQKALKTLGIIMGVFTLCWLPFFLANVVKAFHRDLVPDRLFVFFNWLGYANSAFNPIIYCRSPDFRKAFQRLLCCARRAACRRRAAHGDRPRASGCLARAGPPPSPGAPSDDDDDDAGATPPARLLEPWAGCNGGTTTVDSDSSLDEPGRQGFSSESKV

| Structure (SMILES) | ED50 [1] [mg/kg] | ED50 [3] [mg/kg] | ED50 [4] [mg/kg] | ED30 [2] [mg/kg] |
| --- | --- | --- | --- | --- |
| CC(C)NCC(O)COc1ccc(CCOCCOc2ccccc2)cc1 (centres undefined) | 0.068 | 0.924 | – | > 1 |
| CC(C)NCC(O)COc1ccc(OCCOCCc2ccc(C#N)cc2)cc1 (centres undefined) | – | > 2 | 0.654 | 0.032 |
| CC(C)NCC(O)COc1ccc(OCCOCCOc2ccc(OCC(O)CNC(C)C)cc2)cc1 (centres undefined) | – | > 10 | 0.052 | 0.005 |
| CC(C)NCC(O)COc1ccc(OCCOCCc2ccc(F)cc2)cc1F (centres undefined) | – | > 2 | 0.001 | 0.045 |
| CC(C)NCC(O)COc1ccc(OCCOCCc2ccccc2)cc1 (centres undefined) | – | > 50 | 0.015 | 0.02 |
| CC(C)(C)NCC(O)COc1ccc(OCCOCCc2ccc(F)cc2)cc1 (centres undefined) | – | > 2 | 0.002 | 0.024 |
| COc1ccc(CCOCCOc2ccc(OCC(O)CNC(C)C)cc2)cc1 (centres undefined) | – | > 2 | 0.344 | 0.009 |
| CC(C)(C)NCC(O)COc1ccc(OCCOCCc2ccccc2)cc1 (centres undefined) | – | 0.979 | 0.018 | 0.022 |
| CC(=O)Nc1ccc(CCOCCOc2ccc(OCC(O)CNC(C)C)cc2)cc1 (centres undefined) | – | > 2 | > 2 | 0.029 |
| CC(C)NCC(O)COc1ccc(OCCOCCOc2ccccc2)cc1 (centres undefined) | – | > 5 | 0.041 | 0.017 |
| CC(C)NCC(O)COc1ccc(CCOCCc2ccccc2)cc1 (centres undefined) | 0.163 | > 2 | – | > 1 |
| CC(C)NCC(O)COc1ccc(OCCOCCc2ccc(Cl)cc2)cc1 (centres undefined) | – | > 2 | 0.627 | 0.032 |
| CC(C)NCC(O)COc1ccc(CC(N)=O)cc1 (centres undefined) | – | – | 0.091 | > 1 |

Second part, led by results:

| ED50 [1] [mg/kg] | ED50 [3] [mg/kg] | ED50 [4] [mg/kg] | Structure (SMILES) | ED30 [2] [mg/kg] |
| --- | --- | --- | --- | --- |
| – | > 2 | 0.174 | CSc1ccc(CCOCCOc2ccc(OCC(O)CNC(C)C)cc2)cc1 (centres undefined) | 0.042 |
| – | – | 0.25 | COCCc1ccc(OCC(O)CNC(C)C)cc1 (centres undefined) | > 1 |
| – | > 2 | 0.003 | CC(C)NCC(O)COc1ccc(OCCOCCc2ccc(F)cc2)cc1 (centres undefined) | 0.037 |
| – | 0.834 | 0.025 | CC(C)NCC(O)COc1ccc(OCCOCCc2ccccc2)cc1Cl (centres undefined) | 0.016 |
| – | > 2 | 0.572 | Cc1cc(OCCOCCc2ccccc2)ccc1OCC(O)CNC(C)C (centres undefined) | 0.057 |
| – | > 2 | > 2 | CC(C)NC[C@H](O)COc1ccc(OCCOCCc2ccc(F)cc2)cc1 (stereo in doubt; 14b) | > 1 |
| – | > 2 | 0.004 | CC(C)NC[C@H](O)COc1ccc(OCCOCCc2ccc(F)cc2)cc1 (stereo in doubt; 14a) | 0.019 |
| – | > 2 | 0.001 | CC(C)NCC(O)COc1ccc(OCCOCCc2ccc(F)cc2)c(F)c1 (centres undefined) | > 1 |
| – | > 2 | 0.066 | Cc1ccc(CCOCCOc2ccc(OCC(O)CNC(C)C)cc2)cc1 (centres undefined) | 0.022 |
